RORa activator – activators of human nuclear receptor RORA. P35398. CHO-K1 Gal4-RORA LBD luciferase reporter, luminescence; percent increase over mock-subtracted basal signal. activation, % at 10 µM. hit rate 1.5% among 65,000;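 active = activation above the mean of all tested compounds plus 3 SD, cut at about 49% in these data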;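 note: 0% = DMSO-treated RORA cells and 100% = added signal equal to DMSO minus mock-transfected cells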
Target sequence (P35398 whole entry, looked up, the tested form may be a part): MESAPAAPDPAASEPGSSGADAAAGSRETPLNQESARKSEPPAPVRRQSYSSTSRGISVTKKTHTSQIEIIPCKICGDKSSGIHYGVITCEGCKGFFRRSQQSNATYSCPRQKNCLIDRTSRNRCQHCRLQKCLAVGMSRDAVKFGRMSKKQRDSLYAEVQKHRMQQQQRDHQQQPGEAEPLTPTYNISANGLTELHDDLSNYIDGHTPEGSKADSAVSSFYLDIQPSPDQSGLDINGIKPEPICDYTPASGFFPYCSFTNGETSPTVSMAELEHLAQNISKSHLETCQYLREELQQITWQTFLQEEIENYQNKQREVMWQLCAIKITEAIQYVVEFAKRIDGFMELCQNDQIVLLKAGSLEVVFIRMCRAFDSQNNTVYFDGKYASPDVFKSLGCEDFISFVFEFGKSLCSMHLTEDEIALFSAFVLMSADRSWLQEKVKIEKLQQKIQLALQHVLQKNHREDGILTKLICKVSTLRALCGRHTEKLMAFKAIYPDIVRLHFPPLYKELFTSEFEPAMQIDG
Htt clearance – compounds clearing mutant huntingtin protein; hit rate 0.42% among 47,000; inhibition, % at 1.5 µM; HeLa Exon1htt(103Q)mCFP, aggregate imaging; zero = plate's median compound well;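 active = inhibition of aggregate fluorescence above about 70%, also judged a hit by eye on the cell image, limit read from the data, passing the limit was not always enough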;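 note: cells exposed to compound for three days before fixation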
PKA kinase inh – blocks human protein kinase A activity | P17612 | PKA Kemptide phosphorylation, Kinase-Glo ATP luminescence | inhibition, % at 6 µM | hit rate 0.1% among 65,000 | AID 524;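 active = inhibition above the screen-wide mean inhibition plus 3 SD, cut at about 21% in these data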
SF1 activator – activates the human nuclear receptor SF-1. Q13285. CHO-K1 Gal4-SF-1 LBD luciferase reporter; % increase over DMSO SF-1-specific signal. activation, % at 10 µM. hit rate 1.9% among 65,000. AID 522;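 active = activation above the mean activation of all tested compounds plus 3 SD, cut at about 50% in these data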
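Material: CHO-K1 cells with Gal4–hSF-1 LBD chimera plus Gal4-driven luciferase / Input: 4,000 CHO-K1 cells per well / Incubation: compound exposure 20 h at 37 °C / Signal: luminescence read 15 min after SteadyLite luciferase reagent, after room-temperature equilibration / Read-out: percent activation versus DMSO / Benchmarks: DMSO negative control and −SF1 background wells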
JNK3 inh – JNK3 (human) kinase inhibition. hit rate 0.61% among 60,000. AID 746. inhibition, % at 8 µM. purified JNK3 kinase activity, HTS. P53779; in the data active = inhibition above about 17%;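 note: 0% = DMSO and 100% = reference inhibitor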
ROCK2 blocker – inhibitors of human Rho kinase 2; O75116; purified ROCK2, Kinase-Glo ATP depletion luminescence; inhibition, % at 6 µM; hit rate 0.35% among 60,000;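 active = inhibition above the screen-wide mean inhibition plus 3 SD, cut at about 18% in these data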;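 note: plate controls were DMSO wells for no effect and Y-27632 control wells after no-enzyme background subtraction for full effect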
An asterisk follows results filed as active; x = no result shown; ! = not confirmed by another sample. Hits are enriched below; roughly 2.9% of the tested compounds scored in any of these assays.

SMILES | RORa activator | Htt clearance | PKA kinase inh | SF1 activator | JNK3 inh | ROCK2 blocker
COc1cc(NC(=O)C(C)C)ccc1NC(=O)c1ccco1 | 44.1 | x | -0.7 | 53.8* | -13.4 | -2.0
COc1ccc(CCC(=O)Nc2nc3c(s2)CN(C)CC3)cc1OC | 16.1 | x | -0.9 | -3.5 | -4.4 | 109.1*
CSc1cccc(NC(=O)CSc2nc3ccccc3o2)c1 | 6.3 | -45.6 | 3.8 | 12.9 | 2.1 | 4.5
COC(=O)c1c(-c2ccc(F)cc2)csc1NC(=O)c1ccco1 | x | 3.4 | x | x | x | x
CCOC(=O)c1[nH]c2ccc(C)cc2c1N | 12.2 | x | 1.8 | 72.7* | -10.5 | 3.7
Cc1csc2nc(CSc3nc4ccccc4o3)cn12 | -5.4 | x | 2.1 | 61.3* | 0.9 | -8.9
CCCN1C(=O)c2cc(C(=O)NCc3cccs3)ccc2C1O (stereo unspecified) | 12.2 | x | 6.8 | 10.0 | 3.3 | -7.6
CC1(C)CC(=O)N(c2ccccc2)C1(C)O (stereo unspecified) | -0.7 | 0.6 | 10.6 | -12.1 | 2.6 | 3.9
Cc1ccc(C2NC(=O)c3ccccc3N2)s1 (stereo unspecified) | 76.6* | x | 2.6 | 89.4* | 7.8 | 2.0
Cc1oc2ccc(O)cc2c1C(=O)OC(C)C | x | -30.9 | x | x | x | x
Oc1[nH]c2ccccc2c1/C=N/c1nccs1 | 38.8 | x | 5.8 | 37.6 | 27.2* | 7.0
CCn1c(COc2ccccc2C)nnc1SCC(=O)CC(=O)Nc1ccccc1 | 7.4 | -22.4 | 2.5 | -12.2 | -0.8 | -3.1
CN1C(=O)Cc2cc(S(=O)(=O)N3CCOCC3)ccc21 | -17.5 | x | 3.0 | -4.2 | 1.6 | 2.3
COc1ccc2nc(NC(=O)c3ccc4ncsc4c3)sc2c1 | 54.1* | x | -3.7 | 61.0* | 0.9 | 13.0
Cc1cc(NC(=O)CC(CN(C)S(=O)(=O)c2ccccc2)c2ccccc2)no1 (stereo unspecified) | 21.2 | x | -9.2 | -17.4 | 2.7 | 0.3
COC(=O)c1cc(C(=O)OC)cc(N2C(=O)CC(NNC(=O)c3ccccc3Br)C2=O)c1 (stereo unspecified) | x | 84.9* | x | x | x | x
Cc1ccc(C2CCN(C(=O)Nc3ccccc3)C2)cc1 (stereo unspecified) | 91.5* | -197.9 | 4.7 | 58.5* | 2.2 | 2.4
Cc1nc2cc(NCc3nc4ccccc4n3Cc3ccccc3)ccc2n1C | 50.4* | 21.9 | -3.9 | 23.2 | 1.3 | -9.1
Cc1ccc(CNC(=O)CN(C)S(=O)(=O)c2cccc3cccnc23)cc1 | -13.0 | x | 6.9 | -16.3 | -0.9 | 4.7
O=C(Oc1ccc(-c2ccccc2)cc1)N1CCCCC1 | 85.9* | x | -1.2 | 71.7* | 6.3 | 4.3
Cc1cccn2cc(-c3ccccc3)nc12 | 75.8* | x | -5.8 | 1.3 | 7.9 | -0.3
CCOc1ccc(NC(=O)c2ccccc2O)cc1 | -8.3 | x | 9.0 | -5.5 | 2.0 | -0.2
CC1CC(C)CN(Cc2nc(N)nc(Nc3ccc4ccccc4c3)n2)C1 (stereo unspecified) | 28.8 | x | 6.0 | 17.9 | -8.7 | 7.0
Cc1c(C)n(C)c2ccc(C(=O)NCc3cccs3)cc12 | -1.2 | x | 12.1 | 20.9 | 2.8 | 32.4*
CCC(=O)N1CN(S(=O)(=O)c2ccc(C)cc2)CC1C (stereo unspecified) | 0.9 | -6.0 | 8.2 | 9.8 | 1.3 | 2.2
SMILES | RORa activator | Htt clearance | PKA kinase inh | SF1 activator | JNK3 inh | ROCK2 blocker
Cn1cc(Cl)c(-c2nc3ccccc3[nH]2)n1 | 55.6* | x | 7.7 | 44.1 | x | x
Cc1ccc2c(c1)c1c3n2CCN(C(=O)Cn2c(-c4ccccc4)noc2=O)C3CCC1 (stereo unspecified) | -2.5 | 21.5 | -5.6 | -21.6 | 0.9 | 21.2*
COc1ccc(-c2nc(N3CCCC3)nc3nn4c(C)cc(C)nc4c23)cc1 | 16.0 | x | 8.4 | 9.8 | -9.8 | 3.5
COC(=O)C(NS(C)(=O)=O)(c1c(C)[nH]c2ccccc12)C(F)(F)F (stereo unspecified) | -3.6 | -31.1 | 15.8 | 10.4 | 3.9 | 2.3
CC(C)[C@H](NC(=O)[C@@H]1CSCN1C(=O)OC(C)(C)C)C(=O)NCC1CCC(C(=O)O)CC1 (stereo partly specified) | -0.9 | 76.4* | 10.1 | -20.2 | -1.9 | 9.6
CCC(C)(C(=O)NC1CCCCC1)N(C(=O)c1cnccn1)c1c(C)n(C)n(-c2ccccc2)c1=O (stereo unspecified) | -1.1 | -35.1 | 7.8 | 6.4 | 1.5 | 6.1
Cc1ccc(NC(=O)c2oc3ccccc3c2NC(=O)c2ccc3c(c2)OCO3)cc1 | 0.8 | 31.0 | 4.8 | 10.2 | 4.2 | 6.5
CCCc1cc(C(=O)NCc2ccccc2)no1 | 29.9 | x | -1.0 | 21.9 | 6.8 | 3.3
COc1ccc(N(CC(=O)Nc2cc(C)ccc2OC)S(=O)(=O)c2c(C)noc2C)cc1 | 24.2 | -1.6 | 12.5 | 53.6* | -4.4 | 3.5
CCC(C)NC(=O)c1ccccc1NC(=O)COc1ccc(OC)cc1 (stereo unspecified) | x | 8.5 | x | x | x | x
Cc1cccn2cc(-c3ccc(F)cc3)nc12 | 30.1 | x | 1.6 | 30.4 | 3.7 | -4.0
COc1cccc(C(=O)Nc2nc(-c3ccc4c(c3)OCO4)cs2)c1 | x | -87.8 | x | x | x | x
CC1(C)CC(=O)C2=C(C1)N(c1ccc(F)cc1)C(=O)CC2c1ccsc1 (stereo unspecified) | x | 6.6 | x | x | x | x
C/C(=C(\C#N)C(=O)NC1CCCCC1)N(C)C | -24.1 | x | 8.8 | 1.0 | -0.2 | 5.4
COCCN(CCOC)S(=O)(=O)c1ccc(C(=O)Nc2nc(-c3ccncc3)cs2)cc1 | 1.8 | -14.9 | 12.4 | -5.2 | 5.7 | 19.3*
CCS(=O)(=O)c1ccc2oc(SCC(=O)NCCC3=CCCCC3)nc2c1 | -21.7 | 22.4 | 1.6 | -15.6 | 4.6 | -6.8
COC(=O)c1cccc(NC(=O)c2nn(C)c(=O)c3ccccc23)c1 | -12.2 | x | 2.0 | 5.1 | 4.5 | -0.8
C1CNCCNCCNCCN1 | -25.7 | x | -7.5 | 10.0 | -9.8 | -5.2
Cc1sc(NC(=O)COc2cccc(-n3cnnn3)c2)c(C#N)c1C | -6.3 | -42.1 | 8.2 | 17.3 | 2.6 | -1.2
c1csc(Cc2nc(-c3ccc(-n4cccc4)cc3)no2)c1 | 23.0 | x | 3.7 | 27.5 | -3.2 | 0.3
COc1ccc(CN(C(=O)CSc2nnc(-c3c[nH]c4ccccc34)o2)c2ccc(F)cc2)cc1OC | x | 55.4 | x | x | x | x
Fc1cnc(N2CCOCC2)nc1N1CCc2ccccc21 | 6.5 | -51.9 | 9.0 | 55.4* | -0.1 | 9.1
CCc1cc2c(=O)c(-c3cscn3)coc2cc1OC | 51.5* | x | 5.5 | 38.6 | -7.2 | 5.0
CC(C)Oc1ccc(C2C(C(=O)c3ccco3)=C(O)C(=O)N2Cc2cccnc2)cc1 (stereo unspecified) | 69.5* | x | -0.1 | 39.3 | -1.6 | -0.2
CCOC(=O)CCC(NC(=O)c1ccc(NCN2C(=O)c3ccccc3C2=O)cc1)C(=O)OCC (stereo unspecified) | 13.0 | -54.1 | -6.8 | -5.7 | 27.8* | -3.1
Cc1cc(N)c(NC2=CC(=O)CC(C)(C)C2)cc1C | 70.5* | x | 6.7 | 9.1 | -7.1 | 3.5
CCCOC(=O)c1sc2nc3c(cc2c1N)C(=O)CCC3 | 35.1 | x | 11.2 | 60.5* | 4.0 | 2.9
COc1ccc(C(CNC(=O)COc2ccccc2C#N)N2CCOCC2)cc1 (stereo unspecified) | -1.0 | x | 4.8 | 2.1 | 0.1 | 5.8
Clc1ccccc1OCc1nc(-c2ccncc2)no1 | 54.5* | -62.4 | -1.6 | 91.5* | -1.6 | 2.4

High-throughput results (PubChem)
